Test results as given in ChEMBL document CHEMBL4229565 (J Med Chem, 2018).

Assays:
human NMT = assay: Therapeutic index, ratio of IC50 for human NMT to EC50 for bloodstream form of Trypanosoma brucei brucei s427; assay type: toxicity; details: read-out: Ratio IC50/EC50
[1] = target: T1, Glycylpeptide N-tetradecanoyltransferase 1 (Homo sapiens, UniProt P30419); assay: Inhibition of human NMT1 using [3H]-myristoyl-coA/biotinylated CAP5.5 as substrate after 15 mins by scintillation proximity assay
T1 sequence (P30419 whole entry): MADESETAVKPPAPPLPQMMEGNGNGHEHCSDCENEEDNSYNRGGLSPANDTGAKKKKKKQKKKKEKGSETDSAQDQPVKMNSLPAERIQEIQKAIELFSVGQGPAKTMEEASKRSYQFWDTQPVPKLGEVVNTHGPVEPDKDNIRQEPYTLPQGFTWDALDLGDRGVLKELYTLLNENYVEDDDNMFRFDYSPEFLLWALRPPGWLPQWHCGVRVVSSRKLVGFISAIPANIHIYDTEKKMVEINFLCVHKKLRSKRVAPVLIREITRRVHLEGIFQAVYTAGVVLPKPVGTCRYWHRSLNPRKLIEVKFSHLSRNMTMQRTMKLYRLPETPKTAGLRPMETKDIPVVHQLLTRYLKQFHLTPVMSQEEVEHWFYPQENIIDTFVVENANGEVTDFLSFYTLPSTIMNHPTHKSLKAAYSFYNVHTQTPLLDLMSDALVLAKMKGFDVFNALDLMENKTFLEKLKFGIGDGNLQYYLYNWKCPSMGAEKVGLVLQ

[2] = test system: Trypanosoma brucei brucei; assay: Antitrypanosomal activity against bloodstream form of Trypanosoma brucei brucei s427 after 69 hrs by resazurin-based […] analysis; assay type: functional, organism-based; details: s427, 69 h
Summary of the method: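 Bloodstream T. b. brucei s427 was grown in modified HMI9 (56 μM 1-thioglycerol in place of 2-mercaptoethanol) and counted by hemocytometer. Cells (10^4/ml) were added to compound in DMSO and incubated 69 h at 37 °C, 5% CO2. Resazurin (50 μM final) was then added for 4 h more. Fluorescence read at ex 528/em 590 nm.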

[3] = test system: human NMT1 versus Trypanosoma brucei NMT; assay: Selectivity ratio of IC50 for human NMT1 to IC50 for Trypanosoma brucei NMT; assay type: toxicity; details: read-out: Ratio IC50
Summary of the method: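 Both enzymes assayed by SPA in the same buffer: 0.125 μM [3H]myristoyl-coA, 0.5 μM biotinylated CAP5.5 peptide, 5 nM NMT, 22–23 °C. Reactions stopped at 15 min for HsNMT1 and 50 min for TbNMT. The ratio is HsNMT IC50 divided by TbNMT IC50.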

[4] = Intrinsic clearance in CD1 mouse liver microsomes at 1 uM measured up to 30 mins by UPLC-MS/MS method; assay type: ADME, microsome; details: 0.5 h
[5] = Inhibition of Trypanosoma brucei NMT using [3H]-myristoyl-coA/biotinylated CAP5.5 as substrate after 50 mins by scintillation proximity assay
Summary of the method: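 TbNMT scintillation proximity assay at 22–23 °C, with test compound dilutions added in DMSO. Reaction: 30 mM Tris pH 7.4, 0.5 mM EDTA, 0.5 mM EGTA, 1.25 mM DTT, 0.1% Triton X-100, 0.125 μM [3H]myristoyl-coA, 0.5 μM biotinylated CAP5.5 peptide, 5 nM enzyme. Enzyme added first, then substrate mix to start; stopped after 50 min with phosphoric acid pH 4.0/MgCl2/SPA beads; scintillation counting.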

[6] = target: Voltage-gated inwardly rectifying potassium channel KCNH2 (Homo sapiens, UniProt Q12809); assay: Inhibition of human ERG by patch clamp assay
Sequence of Voltage-gated inwardly rectifying potassium channel KCNH2 (Q12809 whole entry): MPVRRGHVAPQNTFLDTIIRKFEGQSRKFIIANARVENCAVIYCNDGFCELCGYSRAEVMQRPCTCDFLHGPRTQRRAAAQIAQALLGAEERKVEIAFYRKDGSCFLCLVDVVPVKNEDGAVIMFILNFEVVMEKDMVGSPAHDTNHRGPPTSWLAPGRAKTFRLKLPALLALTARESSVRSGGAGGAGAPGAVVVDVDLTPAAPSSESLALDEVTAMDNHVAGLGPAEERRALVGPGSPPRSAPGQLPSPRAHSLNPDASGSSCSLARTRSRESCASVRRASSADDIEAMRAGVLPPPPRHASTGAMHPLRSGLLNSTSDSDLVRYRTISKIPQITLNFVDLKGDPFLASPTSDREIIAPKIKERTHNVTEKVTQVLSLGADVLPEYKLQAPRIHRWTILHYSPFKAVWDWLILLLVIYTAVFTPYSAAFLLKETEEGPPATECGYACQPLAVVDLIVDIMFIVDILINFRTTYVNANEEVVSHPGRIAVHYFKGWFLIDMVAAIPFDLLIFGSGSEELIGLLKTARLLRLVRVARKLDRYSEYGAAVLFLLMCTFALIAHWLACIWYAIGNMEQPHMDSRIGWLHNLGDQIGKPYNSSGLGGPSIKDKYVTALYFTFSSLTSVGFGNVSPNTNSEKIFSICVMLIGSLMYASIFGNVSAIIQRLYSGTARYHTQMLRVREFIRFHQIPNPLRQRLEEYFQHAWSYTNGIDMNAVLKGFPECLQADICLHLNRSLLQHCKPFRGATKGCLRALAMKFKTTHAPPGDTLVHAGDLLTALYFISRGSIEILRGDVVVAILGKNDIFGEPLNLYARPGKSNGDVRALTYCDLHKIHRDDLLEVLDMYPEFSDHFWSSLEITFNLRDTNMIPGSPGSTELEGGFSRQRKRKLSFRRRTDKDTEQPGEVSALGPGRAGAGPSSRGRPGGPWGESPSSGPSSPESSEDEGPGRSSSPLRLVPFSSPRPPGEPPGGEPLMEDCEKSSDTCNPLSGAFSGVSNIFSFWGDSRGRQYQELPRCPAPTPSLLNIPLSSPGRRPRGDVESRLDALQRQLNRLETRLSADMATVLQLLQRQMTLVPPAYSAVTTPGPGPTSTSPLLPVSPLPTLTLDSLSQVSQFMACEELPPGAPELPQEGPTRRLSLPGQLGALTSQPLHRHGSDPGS

Structure (SMILES)	selectivity ratio (human NMT)	IC50 [1] [nM]	EC50 [2] [nM]	selectivity ratio [3]	CLH [4] [mL/min/g]	IC50 [5] [nM]	IC50 [6] [nM]
O=S(=O)(Nc1c(CC2CCCCC2)ccc2ncccc12)c1ccc(Br)cc1	> 4.3	> 100000	23000	> 71	33	1400	–
O=S(=O)(Nc1c(-c2ccccc2)ccc2ncccc12)c1ccc(Br)cc1	–	> 100000	50000	–	–	> 100000	–
CC(C)Cc1ccc2nn(C)cc2c1NS(=O)(=O)c1ccc(CCCO[C@@H]2C[C@H]3CC[C@@H](C2)N3C)cc1	–	–	39	–	1.4	5	3300
O=S(=O)(Nc1cc(-c2cccnc2)ccc1N1CCCC1)c1ccc(Br)cc1	–	–	–	–	–	39000	–
Cc1ccc2ncccc2c1NS(=O)(=O)c1ccc(Br)cc1	–	> 100000	–	> 3	3.6	33000	–
CC(C)Cc1ccc2ncccc2c1NS(=O)(=O)c1ccc(CCCOC[C@@H]2CN(C)CCO2)cc1	–	–	33	–	–	< 5	–
CN1CCC(CCCCc2ccc(S(=O)(=O)Nc3c(N4CCCC4)ccc4ncccc34)cc2)CC1	16	1200	76	110	–	11	–
O=S(=O)(Nc1c(N2CCCCCC2)ccc2ncccc12)c1ccc(Br)cc1	–	–	18000	–	> 50	690	–
COC(=O)c1ccc(N2CCCC2)c(NS(=O)(=O)c2ccc(Br)cc2)c1	> 4.8	> 100000	21000	> 100	–	800	–
CC(C)Cc1ccc2nn(C)cc2c1NS(=O)(=O)c1ccc(CCCC2CCN(C)CC2)cc1	–	–	5	–	1.2	< 5	–
CC(C)Cc1ccc2nn(C)cc2c1NS(=O)(=O)c1ccc(CCCOC[C@H]2CN(C)CCO2)cc1	–	–	9	–	22	< 5	–
O=S(=O)(Nc1c(C2CCCC2)ccc2ncccc12)c1ccc(Br)cc1	–	–	> 50000	–	> 50	3200	–
COc1ccc(S(=O)(=O)Nc2cc(C(=O)O)ccc2N2CCCCCC2)cc1	–	–	–	–	–	> 100000	–
COC(=O)c1ccc(N2CCCCCC2)c(NS(=O)(=O)c2ccc(OC)cc2)c1	8.3	> 100000	12000	> 100	–	1000	–
O=S(=O)(Nc1c(C2CCCCC2)ccc2ncccc12)c1ccc(Br)cc1	> 2.6	> 100000	39000	> 1.6	38	63000	–
CC(C)Cc1ccc2ncccc2c1NS(=O)(=O)c1ccc(CCCOC[C@@H]2CNCCO2)cc1	–	–	39	–	–	< 5	–
O=S(=O)(Nc1c(Cc2ccccc2)ccc2ncccc12)c1ccc(Br)cc1	–	> 100000	> 50000	> 16	23	6200	–
CC(C)Cc1ccc2ncccc2c1NS(=O)(=O)c1ccc(CCCN2CCN(C)CC2)cc1	–	–	84	–	2.3	7	–
CC(C)Cc1ccc2nn(C)cc2c1NS(=O)(=O)c1ccc(Br)cc1	–	> 100000	> 50000	> 91	–	1100	–
CC(C)Cc1ccc2nn(C)cc2c1NS(=O)(=O)c1ccc(CCCCN2CCCN(C)CC2)cc1	–	–	35	–	4	< 5	–
CC(C)Cc1ccc2nn(C)cc2c1NS(=O)(=O)c1ccc(CCCOC[C@@H]2CN(C)CCO2)cc1	–	–	26	–	24	< 5	–
CC(C)Cc1ccc2ncccc2c1NS(=O)(=O)c1ccc(CCCC2CCN(C)CC2)cc1	–	–	9	–	2.6	< 5	–
CC(C)Cc1ccc2nn(C)cc2c1NS(=O)(=O)c1ccc(CCCCN2CCN3CCC[C@@H]3C2)cc1	–	–	140	–	3.7	14	–
O=S(=O)(Nc1ccc2scnc2c1)c1ccc(Br)cc1	–	–	–	–	–	24000	–

Structure (SMILES)	selectivity ratio (human NMT)	IC50 [1] [nM]	EC50 [2] [nM]	selectivity ratio [3]	CLH [4] [mL/min/g]	IC50 [5] [nM]	IC50 [6] [nM]
CCC(CC)c1ccc2ncccc2c1NS(=O)(=O)c1ccc(Br)cc1	–	> 100000	> 50000	> 17	–	5700	–
Cn1cc2c(NS(=O)(=O)c3ccc(Br)cc3)c(C3CCCC3)ccc2n1	–	> 100000	> 50000	> 3.8	–	26000	–
COC(=O)c1ccc(N2CCCC2)c(NS(=O)(=O)c2ccc(OC)cc2)c1	> 6.7	> 100000	15000	> 100	–	700	–
O=C1OCc2c1ccc(N1CCCC1)c2NS(=O)(=O)c1ccc(Br)cc1	–	–	–	–	–	> 100000	–
Cn1cc2c(NS(=O)(=O)c3ccc(Br)cc3)c(CC3CCCCC3)ccc2n1	–	> 100000	> 50000	> 59	–	1700	–
O=S(=O)(Nc1cccc2ncccc12)c1ccc(Br)cc1	–	> 100000	> 50000	> 1.1	–	87000 to 90000	–
CC(C)Cc1ccc2nn(C)cc2c1NS(=O)(=O)c1ccc(CCCN2CCCN(C)CC2)cc1	–	–	16	–	–	5	–
CC(C)Cc1ccc2ncccc2c1NS(=O)(=O)c1ccc(CCCCN2C[C@@H](C)N[C@@H](C)C2)cc1	–	–	350	–	–	16	–
COC(=O)c1ccc(N2CCCCC2)c(NS(=O)(=O)c2ccc(Br)cc2)c1	–	–	–	–	–	> 100000	–
O=S(=O)(Nc1c(N2CCCC2)ccc2ncccc12)c1ccc(Br)cc1	3.7	41000	11000	5.5	27	7500	–
CC(C)Cc1ccc2ncccc2c1NS(=O)(=O)c1ccc(CCCO[C@H]2C[C@H]3CC[C@@H](C2)N3C)cc1	–	–	9	–	2.3	< 5	–
Cn1cc2c(NS(=O)(=O)c3ccc(Br)cc3)c(N3CCCC3)ccc2n1	> 4.1	> 100000	24000	> 3.7	33	27000	–
CC(C)Cc1ccc2nn(C)cc2c1NS(=O)(=O)c1ccc(CCCOC[C@@H]2COCCN2C)cc1	–	–	76	–	–	9	–
CC(C)Cc1ccc2ncccc2c1NS(=O)(=O)c1ccc(CCCO[C@@H]2CCCN(C)C2)cc1	–	–	39	–	–	< 5	–
CC(C)Cc1ccc2ncccc2c1NS(=O)(=O)c1ccc(CCCCC2CCNCC2)cc1	–	–	21	–	1.5	< 5	–
COC(=O)c1cccc(NS(=O)(=O)c2ccc(Br)cc2)c1	–	–	–	–	–	> 100000	–
CC(C)Cc1ccc2ncccc2c1NS(=O)(=O)c1ccc(Br)cc1	–	> 100000	> 50000	> 59	> 50	1700	–
Cn1cc2c(NS(=O)(=O)c3ccc(Br)cc3)c(C3CCCCC3)ccc2n1	> 3.1	> 100000	32000	> 5.9	–	17000	–
CC(C)Cc1ccc2ncccc2c1NS(=O)(=O)c1ccc(CCCCC2CCN(C)CC2)cc1	–	–	19	–	6.2	< 5	–
CC(C)Cc1ccc2ncccc2c1NS(=O)(=O)c1ccc(CCCCN2CCNCC2)cc1	–	–	180	–	1.3	10	–
Cn1cc2c(NS(=O)(=O)c3ccc(Br)cc3)cccc2n1	–	> 100000	> 50000	> 3.7	6.3	27000	–
CC(C)Cc1ccc2ncccc2c1NS(=O)(=O)c1ccc(CCCCN2CCN3CCC[C@@H]3C2)cc1	–	–	250	–	8.9	12	–
CC(C)Cc1ccc2ncccc2c1NS(=O)(=O)c1ccc(CCCN2CCCN(C)CC2)cc1	–	–	18	–	3.7	< 5	–
CC(C)Cc1ccc2nn(C)cc2c1NS(=O)(=O)c1ccc(CCCOC[C@H]2CCCN2C)cc1	–	–	20	–	–	< 5	–
